# Compounds with a hit are over-represented: about 1.9% of the library has one in this group of screens.
# Runt-CBFb FRET: Runt domain-CBFb interaction inhibition; Q01196+Q13951; AID 1496; Cerulean-Runt/Venus-CBFb FRET ratio 530/480, 1 h; hit rate 0.46% among 220,000; inhibition, % at 20 µM;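 active = inhibition over about 50% at 20 µM in the single-dose screen, limit read from the data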;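 also: 0% = DMSO wells and 100% = excess unlabeled CBFb competitor control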
#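 Assay system: Cerulean-tagged RUNX1 Runt domain (FRET donor) fusion protein / Amount: 100 nM each of Venus-CBFb and Cerulean-Runt domain / Medium: Tris buffer pH 7.5 with salts and BSA / Also added: Venus-CBFb 100 nM / Schedule: 1 h complex formation plus 1 h compound treatment, room temperature / Signal: FRET fluorescence / Read-out: loss of energy transfer signal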
# Tb hexokinase: T. brucei hexokinase 1 inhibition. hit rate 0.11% among 220,000. recombinant TbHK1, G6PDH-coupled NADH A340. inhibition, % at 10 µM;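 active = inhibition of 50% or more in the single-dose primary screen; inactive = inhibition below 50%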
# Runt-SMMHC FRET: blocks binding of human RUNX1 Runt domain to CBFb-SMMHC. Cerulean-Runt/Venus-CBFb-SMMHC FRET ratio 530/480, 1 h. inhibition, % at 20 µM. hit rate 0.74% among 220,000;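 active = mean inhibition across duplicate retests at 20 µM reaching about 50%, limit read from the data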;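 also: 0% = DMSO wells and 100% = wells with excess untagged CBFb-SMMHC; inhibitors lower the FRET ratio by blocking Runt binding to CBFb-SMMHC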
# Hck-Nef inh: blocks Nef-activated human Hck kinase. P08631. inhibition, % at 20 µM. hit rate 0.68% among 220,000. Recombinant Hck-YEEI plus Nef, Z-Lyte FRET kinase assay;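 active = Hck-Nef kinase inhibition above about 50%, limit read from the data; inactive = inhibition below that limit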;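 also: 0% = DMSO with Hck plus Nef and 100% = Hck alone without Nef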
# Target sequence (P08631 whole entry, looked up): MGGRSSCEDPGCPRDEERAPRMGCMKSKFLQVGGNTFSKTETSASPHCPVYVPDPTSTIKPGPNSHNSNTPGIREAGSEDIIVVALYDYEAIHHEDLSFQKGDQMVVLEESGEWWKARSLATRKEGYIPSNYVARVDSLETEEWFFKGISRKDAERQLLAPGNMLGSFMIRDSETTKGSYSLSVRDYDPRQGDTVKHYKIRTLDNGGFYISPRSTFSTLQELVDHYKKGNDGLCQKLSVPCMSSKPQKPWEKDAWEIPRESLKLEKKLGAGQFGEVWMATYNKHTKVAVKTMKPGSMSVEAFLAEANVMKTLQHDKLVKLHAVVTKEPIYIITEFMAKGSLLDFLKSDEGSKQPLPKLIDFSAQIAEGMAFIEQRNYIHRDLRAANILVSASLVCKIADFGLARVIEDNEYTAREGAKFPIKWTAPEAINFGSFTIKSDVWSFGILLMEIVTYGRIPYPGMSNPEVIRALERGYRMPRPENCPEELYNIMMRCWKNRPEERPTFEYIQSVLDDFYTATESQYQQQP
# RanGTP-Imp inh: inhibitors of RanGTP-importin-beta interaction, primary screen, biochemical, FRET, CFP-Ran, YFP-importin-beta, homogeneous; cell-free CFP-Ran/YFP-importin-beta FRET ratio; inhibition, % (test concentration not listed); hit rate 1.1% among 300,000; AID 2216;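 active = more than half of the replicate wells show a fall in the fluorescence ratio signal beyond about 16%, limit read from the data, passing the limit was not always enough; inconclusive = exactly half of the replicate wells pass the set limit; inactive = fewer than half of replicates pass the limit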;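 also: 0% = DMSO wells and 100% = Ran loaded with GDP instead of GTP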
# Hck-Nef confirm: Hck-Nef kinase inhibition, confirmation; shares compounds with Hck-Nef inh; Recombinant Hck-YEEI:Nef, Z-Lyte FRET kinase assay; calls only at 10 µM; hit rate 28% among 1,300;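 active = average inhibition of at least 50%, with Z-scores no higher than 3 in both the phospho-tyrosine peptide and fluorescence counterscreens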
# * hit, by the source's call; i = inactive; ? = inconclusive; · = no result shown; + = active, no number.
SMILES,Runt-CBFb FRET,Tb hexokinase,Runt-SMMHC FRET,Hck-Nef inh,RanGTP-Imp inh,Hck-Nef confirm
Cc1ccccc1-n1ncc(C(C)NS(=O)(=O)c2sccc2C)c1C (stereo not drawn),·,·,·,·,7,·
COc1ccc(C2=CC3=C(Br)C(=O)C(C)(OC(=O)c4ccco4)C(=O)C3=CO2)cc1 (stereo not drawn),5,-19,-31,92*,-1,+
Cc1ccc(O)c(C(=O)c2cnn(C(=O)Cc3csc(C)n3)c2)c1,-2,-2,3,74*,·,+
O=C(Nc1ccc2nc(-c3ccco3)c(-c3ccco3)nc2c1)N1CCN(c2ccccn2)CC1,-30,-3,-93,57*,33*,i
CCc1cc(=S)n2c([nH]c3ccccc32)c1C#N,32,16,24,71*,3,i
CCOC(=O)c1c(-c2cccs2)csc1NC(=O)C(C)(C)C,110*,-4,-6,-2,-3,·
Cc1cc(O)ccc1Nc1nc(-c2sc(N)nc2C)cs1,16,-8,4,62*,0,+
Fc1ccc(N2N=C(c3cccs3)CC2c2ccccc2)cc1 (stereo not drawn),59*,-6,91*,56*,2,i
CN1CCc2c(sc(NC(=O)c3ccc(S(=O)(=O)N4CCCC4)cc3)c2C(N)=O)C1,·,·,·,·,41*,·
Cc1ccc(-c2nc(NCCCO)c3ccccc3n2)cc1,·,·,·,·,8,·
OCCN1CN=C(Nc2nc3ccccc3s2)NC1,1,4,-2,9,3,·
CCN(CC)c1ccc2c(C)c(CN3CCOCC3)c(=O)oc2c1,11,-6,41,102*,1,·
Cc1cc(-c2nc3cccnc3s2)ccc1NS(=O)(=O)c1cccs1,128*,-16,107*,95*,92*,i
Cc1ccc2nc(NC(=O)CSc3nnc(C)c(=O)n3N)sc2c1,-3,34,2,2,8,·
CCC(c1nnnn1Cc1ccc(OC)cc1)N1CCN(c2ccc(OC)cc2)CC1 (stereo not drawn),4,-3,-4,62*,-2,i
COc1ccc(Cl)cc1N1C(=NC(=O)C2CCCO2)SC2CS(=O)(=O)CC21 (stereo not drawn),·,·,·,·,1,·
CCN(CC)C(=S)Nc1cc(C(=O)OC)ccc1C(=O)OC,20,-5,32,4,38*,·
O=C(NCc1ccco1)c1cnn2c1NC(c1ccccc1)CC2C(F)(F)F (stereo not drawn),-2,-6,-7,1,-5,·
COc1ccc(/C=N/n2nnnc2N)c(OC)c1,·,·,·,·,-5,·
Cc1ccc(-c2cc(C(F)F)n3ncc(C(=O)NCc4ccco4)c3n2)cc1,-11,-14,-28,58*,·,i
O=C(CSc1nnc(-c2ccc(F)cc2)o1)Nc1ccc(S(=O)(=O)N2CCCCCC2)cc1,-2,0,-1,9,4,·
O=C(CSc1nc(=O)n2ccccc2n1)OCc1ccccc1,·,·,·,·,-5,·
CC(=O)Nc1ccc(/C=C2\Sc3ccccc3C2=O)cc1,-4,5,-3,11,4,·
CCOC(=O)c1c(NC(=O)/C=C/C(=O)O)sc(C)c1-c1ccc(Cl)cc1,-6,-10,-5,107*,5,+
COc1cc([N+](=O)[O-])cc(/C=N/NC(=O)C(C)Nc2ccccc2C)c1O (stereo not drawn),-5,-7,-1,101*,-2,+
SMILES,Runt-CBFb FRET,Tb hexokinase,Runt-SMMHC FRET,Hck-Nef inh,RanGTP-Imp inh,Hck-Nef confirm
CCn1cc(CN2CCC(n3nccc3NC(=O)CCOc3ccccc3)CC2)c(C)n1,·,·,·,·,-2,·
CCC(C)NC(=O)CCC(=O)Nc1ccc2nc(N3CC(C)CC(C)C3)cc(C)c2c1 (stereo not drawn),-2,-12,-2,52*,2,i
C[C@H](NC(=O)c1[nH]cnc1C(=O)Nc1ccc(CNC(=O)OC(C)(C)C)cc1)C(=O)OC(C)(C)C,-4,-16,0,57*,3,i
Cc1cc2c3c([nH]c2cc1S(=O)(=O)NCCCOC(C)C)CC(C)(C)CC3=O,·,·,·,·,3,·
O=C(N/N=C/c1ccc(N2CCCC2)c([N+](=O)[O-])c1)c1cccnc1,12,-48,2,8,?,·
COC(=O)CCCC1=CC2=CC(=O)C(C)(OC(=O)c3cccs3)C(=O)C2=CN1Cc1ccc2c(c1)OCO2 (stereo not drawn),1,-39,0,53*,0,i
O=C(c1ccccc1)c1ccc2nc(Nc3ccccc3)c3nncn3c2c1,0,-45,-65,68*,1,i

# Compound activity: PubChem, several laboratories
